# High-throughput results deposited in PubChem by several laboratories.
# Shown are actives, neighbours in structure and some others; about 3.9% of the full set was active somewhere.
# TMEM16A inh: mouse TMEM16A channel inhibition, primary screen. AID 588511. normalized B-score (activity score, 25-100; higher = stronger inhibition) at 10 µM. HEK293 TMEM16A/YFP iodide influx fluorescence, ionomycin. 1.2% of 310,000 active;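 active = ratio plate-corrected score three or more library SD toward inhibition, starting fluorescence score within five deviations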;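 also: score derived from kinetic fluorescence span divided by baseline fluorescence per well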
# Target sequence (Q8BHY3 whole entry, looked up): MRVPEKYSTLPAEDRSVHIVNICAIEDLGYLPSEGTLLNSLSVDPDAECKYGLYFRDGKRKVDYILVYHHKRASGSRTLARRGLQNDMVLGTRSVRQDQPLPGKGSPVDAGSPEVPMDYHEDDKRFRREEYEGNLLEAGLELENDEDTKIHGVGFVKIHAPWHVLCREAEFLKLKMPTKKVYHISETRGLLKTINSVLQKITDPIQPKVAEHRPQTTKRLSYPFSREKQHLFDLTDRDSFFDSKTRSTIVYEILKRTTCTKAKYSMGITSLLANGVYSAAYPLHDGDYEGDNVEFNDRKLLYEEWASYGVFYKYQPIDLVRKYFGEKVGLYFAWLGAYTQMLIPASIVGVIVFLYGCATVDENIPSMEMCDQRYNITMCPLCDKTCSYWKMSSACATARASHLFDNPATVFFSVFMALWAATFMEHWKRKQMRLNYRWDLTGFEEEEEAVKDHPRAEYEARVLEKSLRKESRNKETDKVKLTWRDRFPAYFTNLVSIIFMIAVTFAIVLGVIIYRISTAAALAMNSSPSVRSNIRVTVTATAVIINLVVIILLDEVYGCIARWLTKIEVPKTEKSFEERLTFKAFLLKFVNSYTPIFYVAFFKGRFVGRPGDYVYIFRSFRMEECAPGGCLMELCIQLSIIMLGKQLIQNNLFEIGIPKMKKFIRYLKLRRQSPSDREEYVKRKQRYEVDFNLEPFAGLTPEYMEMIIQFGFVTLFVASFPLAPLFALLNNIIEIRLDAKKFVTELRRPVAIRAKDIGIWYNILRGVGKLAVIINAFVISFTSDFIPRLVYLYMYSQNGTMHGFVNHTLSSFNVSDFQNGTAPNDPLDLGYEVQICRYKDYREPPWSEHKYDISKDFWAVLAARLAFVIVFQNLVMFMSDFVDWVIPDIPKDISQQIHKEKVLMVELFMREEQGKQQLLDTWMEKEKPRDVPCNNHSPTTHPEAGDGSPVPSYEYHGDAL
# CRFBP-R2 block: blocks CRF-induced signaling of the CRF-BP/CRF-R2 complex; HEK293 CRF-R2/CRF-BP, CRF-induced calcium fluorescence; inhibition, % at 11.8 µM; 0.59% of 350,000 active; AID 588475;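 active = inhibition of the ligand-induced calcium signal above about 50% at the single tested concentration, limit read from the data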
# CRFR2-BP ag: agonists of human CRF-binding protein/CRF-R2 receptor complex; HEK293 CRF-R2/CRF-BP, calcium dye fluorescence (FLIPR); percent of saturating CRF peptide response; 0.46% of 350,000 active; activation, % at 13.2 µM;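 active = activation of at least 50%, plus an integration ratio under a set limit after plate pattern correction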;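 also: plate controls were neutral control wells without compound for no effect and CRF at EC100 for full effect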
# TMEM16A act: activators or potentiators of mouse TMEM16A chloride channel | 0.3% of 340,000 active | HEK293 TMEM16A/YFP-H148Q/I152L, iodide quench fluorescence; stronger effect = lower value | Q8BHY3 | B-score at 10 µM;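 active = fluorescence-ratio B-score plate-corrected deviation score at least 3 library SD below zero, with starting fluorescence score within 5 deviations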;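 also: channel opened by trigger with iodide after compound preincubation; score built on the fluorescence ratio of max minus min over baseline; more negative score means more quench and so TMEM16A activation or potentiation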
# TAAR1 antagonist: antagonists of human TAAR1. Q96RJ0. CHO RD-HGA16 TAAR1, Fluo-8 calcium fluorescence, antagonist. inhibition, % at 3 µM. 1.5% of 360,000 active. AID 624466;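 active = inhibition above a per-plate cutoff, the mean inhibition of test compounds on that plate plus 3 SD, cut at about 49% in these data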;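 also: 0% = DMSO plus EC80 beta-PEA response and 100% = DMSO alone without agonist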
#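 Material: CHO RD-HGA16 cells bearing hTAAR1; compound dosing: one-point dosing, 3 µM nominal final; schedule: dye loading 75 min at 37 °C, then 30 min room temperature; measured by: calcium fluorescence with Fluo-8; control set: vehicle and agonist controls; replication: n of 1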
# TAAR1 agonist: human TAAR1 agonism | CHO RD-HGA16 TAAR1, Fluo-8 calcium fluorescence; vehicle wells 0%, saturating PEA agonist 100% | 0.99% of 360,000 active | Q96RJ0 | activation, % at 3 µM | AID 624467;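 active = activation above the mean activation of all test compounds in the run plus 3 SD, cut at about 38% in these data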
#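 Signal – calcium-sensitive Fluo-8 signal, excitation 470-495, emission 515-575 nm · System – RD-HGA16 (CHO) cells co-expressing Gα16 and hTAAR1 · Incubation – 17-24 h seeding, 75 min 37 °C dye, 30 min RT · Compound dosing – 3 µM single concentration · Repeats – no replicates (n 1)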
# An asterisk follows results filed as active; i = inactive; x = no result given.
SMILES,TMEM16A inh,CRFBP-R2 block,CRFR2-BP ag,TMEM16A act,TAAR1 antagonist,TAAR1 agonist
COc1ccc(C(=O)NC(=S)NNC(=O)c2ccc(NC(C)=O)cc2)cc1Br,i,-12.8,-0.5,i,-7.1,10.4
Cc1ccc(N2CC(C(=O)Nc3ccc(S(=O)(=O)Nc4ncccn4)cc3)CC2=O)cc1C (configuration not stated),i,6.5,-0.2,i,-9.9,0.0
O=C(Cc1ccccc1)Nn1c(O)c(/C=C2\C=Nc3ccccc32)sc1=S,i,-119.5,67.2*,i,54.3*,22.3
OC(c1ccc(-c2ccccc2)cc1)c1ncc(-c2ccc(F)cc2)[nH]1 (configuration not stated),x,x,x,x,-9.5,3.4
O=C(Nc1ccccc1)c1ccccc1NS(=O)(=O)c1ccc(Cl)s1,100*,67.7*,29.0,i,2.5,1.9
CCOc1cc(N2CCOCC2)c(OCC)cc1NC(=O)CN1CCSC1=O,x,-6.0,-0.2,i,8.9,8.5
CC(C)Cn1c(=O)c2c(nc3n2CCCN3CCc2ccccc2)n(C)c1=O,25*,-13.2,-1.3,i,3.5,15.9
COC(=O)[C@H](Cc1ccccc1)NC(=O)/C=C/[C@H]1O[C@@H](n2ccc(=O)[nH]c2=O)[C@H](O)[C@@H]1O,x,x,x,x,-5.3,1.5
COc1cccc(CC2(CO)CCCN(Cc3cc4ccccc4[nH]3)C2)c1 (configuration not stated),i,-117.7,120.0*,i,10.4,20.4
CCCCC(=O)NC1(C(F)(F)F)NC(=O)N(C)C1=O (configuration not stated),i,-5.3,2.6,i,-19.8,1.2
O=C(CNC1CC1)Nc1cc(C(F)(F)F)ccc1Cl,i,1.8,-0.9,i,-24.8,-2.9
C#CCOCCOCCOCCNc1nc(N2CCN(C(=O)CCCCCCCCCCNC(=O)[C@H]([C@@H](C)CC)n3cc(CCCCCN)nn3)CC2)nc(N2CCN(C(=O)CCCCCCCCCCNC(=O)[C@@H]([C@H](C)CC)n3cc(CCCCCN)nn3)CC2)n1,i,x,x,x,x,x
CCOC(=O)N1CCN(C(=O)c2ccc(Cn3c(=S)[nH]c4ccc(Br)cc4c3=O)cc2)CC1,100*,-8.0,1.3,i,-48.5,-1.4
CC(C)(C)c1cc(C(=O)NC2CC2)n(Cc2ccc(F)cc2)n1,i,4.6,3.5,i,-0.1,0.4
O=C(CSc1nnc(Cc2ccccc2)o1)N1CCCc2ccccc21,i,-10.8,-1.9,i,-16.7,8.1
CCC(=O)c1ccc(O)cc1,i,0.8,0.9,-12.8*,-8.3,4.6
C#CCOCCOCCOCCNc1nc(N2CCN(C(=O)CCCCCCCCCCNC(=O)Cn3cc(CCCCCN)nn3)CC2)nc(N2CCN(C(=O)CCCCCCCCCCNC(=O)[C@H]([C@@H](C)CC)n3cc(CCCCN=C(N)N)nn3)CC2)n1,i,-110.3,31.3,-20.8*,x,x
COc1cccc2c1C(=O)c1c(O)c3c(c(O)c1C2=O)C[C@@](O)(C(=O)CO)C[C@@H]3OC1CC(N)C(O)C(C)O1 (some centres not stated),x,-124.3,74.0*,i,25.8,13.8
CCCC1(CCC)NC(=O)N(CC(=O)Nc2ccc(Cl)c(S(=O)(=O)N3CCOCC3)c2)C1=O,x,69.1*,0.2,i,-13.0,2.6
